Inconclusive results are not listed. The source made the active and inactive calls.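 How the source made its calls, unless noted: active means RAM network inhibition above 8.4% in each of two replicates, 3 SD over the compound average; inconclusive means above 8.4% inhibition in only one replicate; inactive means 8.4% inhibition or less in each replicate.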
Legend:
[1] = OD615 S. cerevisiae growth inhibition, permissive medium, pilot counter-assay, permissive growth control for S. cerevisiae lifespan shortening project (AID 705;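 active means growth inhibition above 25% in both replicates, a cutoff set 3 SD above the mean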); settings: OD615, 24 h, at 10 µM, active compounds read high
Summary of the method: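 Material: engineered DeaD yeast; Compound: one dose 10 µM, DMSO 0.25% final; Detection: absorbance (optical density) at 615 nm; Buffer or medium: permissive raffinose/galactose medium; Timing: 24 h exposure, 30 °C.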

[2] = Restrictive medium S. cerevisiae growth inhibition, OD615, pilot screen of yeast lifespan reduction project, restrictive growth control (AID 706;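 active means growth inhibition above a set limit, 3 SD over mean compound inhibition, in both replicates, cut at about 43% in these data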;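 further: modified DeaD lifespan yeast strain shifted to restrictive glucose medium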); settings: OD615, 48 h, at 10 µM, active compounds read high
Summary of the method: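 Buffer or medium: restrictive glucose medium (CSMM-D); test system: modified S. cerevisiae; doses: single dose of 10 µM compound final, 0.25% DMSO; schedule: 48 h compound exposure at 30 °C; detection: absorbance (optical density) measured at 615 nm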

[3] = viability gain of MRP-1-high H69AR cells under doxorubicin, pilot screen, MRP-1 activator project, CellTiter-Glo, duplicate (AID 807;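 active means viability increase at or above a cutoff of the median across tested compounds plus 3 SD, cut at about 8.5% in these data, passing the limit was not always enough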;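 further: compound pretreatment 18-22 h then 72 h combined with doxorubicin; 0% = doxorubicin alone and 100% = vehicle without doxorubicin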); settings: H69AR viability with doxorubicin, CellTiter-Glo luminescence; at 10 µM; active compounds read high
[4] = growth suppression of beta-catenin knockout HCT116, pilot screen, human colon tumor cells (AID 823;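 active means cell viability at or below a set limit in both duplicate runs, the limit being the all-compound median minus 4 SD, cut at about 23% in these data, passing the limit was not always enough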;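 further: 0% = wells killed by 20 µM Hyamine and 100% = untreated DMSO cell wells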); settings: CellTiter-Glo, 60 h, at 10 µM, active compounds read low
[5] = growth suppression of PTEN-deleted HCT116, pilot screen, cell-based, HCT116 clonal line, CellTiter-Glo (AID 824;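 active means viability at or below 27.92% in each of two runs, the all-compound median minus 4 SD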;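 further: 0% = 20 µM Hyamine control and 100% = vehicle cell control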); settings: 60 h, at 10 µM, active compounds read low
[6] = inhibitors of the yeast RAM network, pilot screen, dse1pr::URA3 reporter, 5-FOA selection (AID 869;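 active means inhibition over a set limit, the all-compound mean plus 3 SD, in both replicate runs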;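 further: 0% = DMSO wells with no growth and 100% = 10 µM 1-NA-PP1 with full growth; RAM network block rescues cells from 5-FOA so hits raise OD615 growth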); settings: S. cerevisiae dse1pr::URA3 5-FOA growth, OD615, 2 d; at 10 µM; active compounds read high; strain carries analog-sensitive mutant Cbk1 kinase
[7] = RAM signaling pathway blockade in yeast – S. cerevisiae, Pdr1DBD-CYC8 efflux-inhibited sensitized strain, primary screen (AID 1298);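 further: 0% = DMSO untreated cells without growth and 100% = 10 µM 1-NA-PP1 full growth; higher means more yeast growth rescued from 5-FOA killing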; settings: S. cerevisiae cbk1-as DSE1-URA3 strain, 5-FOA growth OD615, 2 d; at 50 µM; active compounds read high

CCOC(=O)C1=C(C)S/C(=C\N(C)C)C1=O
inactive: growth inhibition [1] -8.63% | growth inhibition [2] -1.29% | viability increase [3] -0.78% | viability [4] 98.6% | viability [5] 90.3% | inhibition [6] -0.055% | RAM network inhibition [7] -2.3%

COCCOC(=O)C1=C(C)NC2=C(C(=O)CCC2)C1c1ccc2c(c1)OCO2 (stereo not drawn)
inactive: growth inhibition [1] -3.56% | growth inhibition [2] -17.8% | viability increase [3] -2.23% | viability [4] 93.9% | viability [5] 93% | inhibition [6] 1.08% | RAM network inhibition [7] 0.14%

CSC1=NCCN1C(=O)C(C)(C)Oc1ccc(Cl)cc1
inactive: growth inhibition [1] 7.64% | growth inhibition [2] 4.49% | viability increase [3] -4.07% | viability [4] 91.2% | viability [5] 84.7% | inhibition [6] 0.3% | RAM network inhibition [7] -0.37%

CCOC(=O)CN1CC23C=CC(O2)C(C(=O)Nc2ccc4c(c2)OCO4)C3C1=O (stereo not drawn)
inactive: growth inhibition [1] -0.14% | growth inhibition [2] 3.22% | viability increase [3] -1.01% | viability [4] 107% | viability [5] 103% | inhibition [6] 2.71% | RAM network inhibition [7] 1.23%

Cc1ccc(CC2C(=O)N(c3ncccn3)C(=O)C2C)cc1 (stereo not drawn)
inactive: growth inhibition [1] -5.95% | growth inhibition [2] -9.6% | viability increase [3] 0.74% | viability [4] 104% | viability [5] 93.1% | inhibition [6] 0.685% | RAM network inhibition [7] 1.72%

O=C(c1ccc(F)cc1)c1cn[nH]c1-c1ccccc1O
inactive: growth inhibition [1] -15.3% | growth inhibition [2] -15.9% | viability increase [3] -1.5% | viability [4] 99.5% | viability [5] 94.9% | inhibition [6] 2.42% | RAM network inhibition [7] 4.4%

CCOCCCNC(=O)Cn1cc2c(n1)CCCC2
inactive: growth inhibition [1] 3.43% | growth inhibition [2] 1.36% | viability increase [3] -0.46% | viability [4] 105% | viability [5] 98.8% | inhibition [6] 1.91% | RAM network inhibition [7] 1.03%

Cc1c(C(=O)NCc2ccco2)sc2nc(-c3ccccc3)cn12
inactive: growth inhibition [1] 3.59% | growth inhibition [2] 10.2% | viability increase [3] -4.77% | viability [4] 78.6% | viability [5] 67.3% | inhibition [6] 0.04% | RAM network inhibition [7] 2.7%

CCOC(=O)c1c(C)n(C)c2ccc(OCC(O)CN(CC)CC)cc12 (stereo not drawn)
inactive: growth inhibition [1] -9.63% | growth inhibition [2] -1.99% | viability increase [3] -4.23% | viability [4] 77.6% | viability [5] 81.5% | inhibition [6] 1.71% | RAM network inhibition [7] -0.57%

C=COCCn1c(-c2nonc2N)nc2ccccc21
inactive: growth inhibition [1] -6.54% | growth inhibition [2] -3.9% | viability increase [3] -4.61% | viability [4] 82.4% | viability [5] 74.9% | inhibition [6] 1.75% | RAM network inhibition [7] 6.18%

CC(C)Cc1cc(-c2ccco2)c(C#N)c(N)n1
inactive: growth inhibition [1] -11.4% | growth inhibition [2] -17.1% | viability increase [3] -4.39% | viability [4] 80.9% | viability [5] 89.4% | inhibition [6] 3.23% | RAM network inhibition [7] 9.01%

O=C(Nc1ccc(F)cc1F)N1CCN(c2ncccn2)CC1
inactive: growth inhibition [1] -14.8% | growth inhibition [2] -26.3% | viability increase [3] -0.19% | viability [4] 106% | viability [5] 100% | inhibition [6] 1.76% | RAM network inhibition [7] 3.24%

Cc1cccc(-n2c(Cc3cc(=O)[nH]c(=O)[nH]3)nnc2SCC(=O)NCC2CCCO2)c1 (stereo not drawn)
inactive: growth inhibition [1] -2.17% | growth inhibition [2] -13.5% | viability increase [3] -2.52% | viability [4] 93.5% | viability [5] 92.3% | inhibition [6] 0.535% | RAM network inhibition [7] -1.56%

CC(=O)c1ccc(OCC(O)CN2CCN(Cc3ccccc3)CC2)cc1 (stereo not drawn)
inactive: growth inhibition [1] -6.49% | growth inhibition [2] 4.36% | viability increase [3] -1.36% | viability [4] 101% | viability [5] 92.1% | inhibition [6] -0.305% | RAM network inhibition [7] 0.94%

CCCCOC(=O)c1ccc(NS(=O)(=O)c2cc(-c3nnnn3CC)ccc2OC)cc1
inactive: growth inhibition [1] 3.03% | growth inhibition [2] 2.27% | viability increase [3] -2.06% | viability [4] 91.5% | viability [5] 98% | inhibition [6] 0.93% | RAM network inhibition [7] 4.7%

O=C(Cn1cc2c(n1)CCCCC2)NC1CCN(Cc2ccccc2)CC1
inactive: growth inhibition [1] -6.81% | growth inhibition [2] 2.45% | viability increase [3] -1.57% | viability [4] 86.5% | viability [5] 83.4% | inhibition [6] 2.21% | RAM network inhibition [7] 7.63%

CC1=C(C(=O)OCc2ccc3c(c2)OCO3)C(c2ccc(Cl)cc2)NC(=O)N1 (stereo not drawn)
inactive: growth inhibition [1] -4.12% | growth inhibition [2] -5.46% | viability increase [3] -4.91% | inhibition [6] 1.32% | RAM network inhibition [7] 4.12%
active: viability [4] 19.4% | viability [5] 22.3%

CC1CCCN(C(=O)c2ccc3c(c2)C(=O)N(CCC2=CCCCC2)C3=O)C1 (stereo not drawn)
inactive: growth inhibition [1] -5.42% | growth inhibition [2] -30.7% | viability increase [3] -0.25% | viability [4] 87.5% | viability [5] 83.8% | inhibition [6] 0.28% | RAM network inhibition [7] 3.27%

O=C1c2ccccc2C(=O)N1CSc1ncccn1
inactive: growth inhibition [1] 0.27% | growth inhibition [2] -7.91% | viability increase [3] -3.86% | viability [4] 87.4% | viability [5] 89.7% | inhibition [6] 1.09% | RAM network inhibition [7] 2.25%

O=C(O)c1ccc(CSc2nnc(-c3ccco3)o2)cc1
inactive: growth inhibition [1] 7.71% | growth inhibition [2] 9.04% | viability increase [3] 0.19% | viability [4] 108% | viability [5] 96.6% | inhibition [6] 0.595% | RAM network inhibition [7] 3.22%

COC(=O)c1c(N2C(=O)CCC2=O)sc2c1CCCC2
inactive: growth inhibition [1] -1.48% | growth inhibition [2] 0.535% | viability increase [3] -2.89% | viability [4] 102% | viability [5] 93.4% | inhibition [6] 1.26% | RAM network inhibition [7] -1.57%

O=C(Nc1cccc2c1CCCC2)c1ccc(Br)o1
inactive: growth inhibition [1] -11.8% | growth inhibition [2] 6.87% | viability increase [3] -1.15% | viability [4] 79.6% | viability [5] 68% | inhibition [6] 2.19% | RAM network inhibition [7] 9.1%

Cc1ccc(OCC(O)CN2CCN(CC(O)COc3ccc(C)cc3Cl)CC2)c(Cl)c1 (stereo not drawn)
inactive: growth inhibition [1] -5.18% | growth inhibition [2] -17.4% | viability increase [3] -4.02% | viability [4] 77.7% | viability [5] 81.8% | inhibition [6] 2.03% | RAM network inhibition [7] 2.76%

CCC(=O)Nc1c2c(nn1-c1cccc(Cl)c1)CSC2
inactive: growth inhibition [1] -7.68% | growth inhibition [2] -8.67% | viability increase [3] -1.61% | viability [4] 89.7% | viability [5] 86.1% | inhibition [6] 2.1% | RAM network inhibition [7] 1.11%

From PubChem BioAssay
